Screening results from PubChem BioAssay.
RAD52 anneal inh – inhibitors of human RAD52 DNA annealing. inhibition, % at 18.7 µM. hit rate 0.46% among 360,000. recombinant RAD52 DNA annealing, FRET fluorescence;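 active means every replicate showing at least 50% inhibition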
RAD54 branch – inhibitors of human RAD54 branch migration. Q92698. RAD54 Holliday junction branch migration, FAM/BHQ fluorescence. inhibition, % at 10.4 µM. hit rate 0.14% among 360,000. AID 602329;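 active means mean normalized replicate activity at least 40 and at least half of replicates scoring 40 or more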;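 further: 0% = median of neutral control wells and 100% = median of positive control wells; inhibitors cause a drop in the FAM fluorescence signal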
Target sequence (Q92698 whole entry, looked up): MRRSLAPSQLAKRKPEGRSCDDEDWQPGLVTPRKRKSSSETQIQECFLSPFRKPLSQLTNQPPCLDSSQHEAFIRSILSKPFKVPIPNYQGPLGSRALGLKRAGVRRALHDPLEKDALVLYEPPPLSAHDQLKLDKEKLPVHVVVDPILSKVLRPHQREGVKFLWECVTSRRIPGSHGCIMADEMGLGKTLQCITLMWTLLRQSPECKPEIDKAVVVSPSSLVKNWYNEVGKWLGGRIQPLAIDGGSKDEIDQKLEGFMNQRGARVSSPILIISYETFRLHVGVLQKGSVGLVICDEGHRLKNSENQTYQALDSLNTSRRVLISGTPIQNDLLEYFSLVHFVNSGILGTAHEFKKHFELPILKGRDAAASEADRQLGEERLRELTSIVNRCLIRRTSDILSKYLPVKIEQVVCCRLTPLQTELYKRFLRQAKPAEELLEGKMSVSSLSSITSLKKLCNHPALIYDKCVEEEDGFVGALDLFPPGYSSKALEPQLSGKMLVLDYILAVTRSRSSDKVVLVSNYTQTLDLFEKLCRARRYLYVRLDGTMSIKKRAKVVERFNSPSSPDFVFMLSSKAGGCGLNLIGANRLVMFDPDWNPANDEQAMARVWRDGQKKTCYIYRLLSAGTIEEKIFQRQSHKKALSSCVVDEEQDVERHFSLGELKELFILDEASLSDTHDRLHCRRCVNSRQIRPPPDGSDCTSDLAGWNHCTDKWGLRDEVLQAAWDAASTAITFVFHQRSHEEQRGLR
Xi reactivation – activators of X-chromosome reactivation in mouse fibroblasts | XiGFP mouse fibroblasts, % GFP-positive cells imaging, 3 d; cells co-treated with 5-aza-dC sensitizer; scaled so ellipticine positive control = 100% | activation, % at 7.58 µM | hit rate 0.055% among 360,000 | AID 743238;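 active means mean normalized replicate activation at least 10% and every replicate at or above 10%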;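 further: 0% = median of on-plate neutral control wells and 100% = ellipticine 6 µM median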
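Schedule: 3 d treatment, 15 min room-temperature fixation; system: 68-5-11 XiGFP fibroblast line; buffer or medium: DMEM plus 5-aza-dC sensitizer; control set: ellipticine 6 µM positive control; compound: one concentration, pinned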
E-sel inducer – induces E-selectin expression in human endothelial cells; P16581; HUVEC E-selectin immunofluorescence imaging; normalized: neutral wells 0, TNF-alpha wells 100; activation, % at 7.58 µM; hit rate 0.37% among 260,000;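 active means mean E-selectin-positive cell signal at least 10% of the positive control, reached in at least 60% of replicates, without over 20% cell loss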
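Read-out: % PE-positive cells | Test system: HUVEC | Doses: One compound dose added by pin transfer | Buffer or medium: EGM-2 over gelatin coat | Signal: Immunofluorescence imaging | Benchmarks: TNF-alpha, DMSO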
PglD inh – inhibitors of Campylobacter jejuni PglD acetyltransferase; purified PglD enzyme, DTNB colorimetric CoA detection; inhibition, % at 12.5 µM; hit rate 0.098% among 360,000; AID 602405; in the data active means inhibition above about 16%, passing the limit was not always enough
Ecoli rRNA inh – selective bacterial rRNA inhibition in E. coli. E. coli WT GFP vs humanized-ribosome RFP mutants, fluorescence, 24 h; hits give low values; DMSO median 0, no signal -100. GFP signal change (wild-type ribosome), % (test concentration not listed). hit rate 1.6% among 350,000. AID 720706;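 active means significant combined selectivity score with lowered wild-type GFP, culture density cut under 30%, mutant RFP and density less affected; inactive means any of these conditions unmet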
Active calls of the source: *; i = inactive; x = not tested or not shown. An excerpt weighted towards active compounds, which were near 2% of everything screened.

SMILES | RAD52 anneal inh | RAD54 branch | Xi reactivation | E-sel inducer | PglD inh | Ecoli rRNA inh
CC(C)c1ccc(/C=C/C(=O)N2CCOCC2)cc1 | -3.4 | -2.5 | 0.0 | x | -2.0 | 8.5
OC(c1ccc(Cl)cc1)c1nccc2ccccc12 (stereo unspecified) | -4.8 | -12.8 | 0.0 | 0.0 | 0.2 | -21.9*
COC(=O)c1ccc(COc2ccc(C)cc2[N+](=O)[O-])o1 | -11.3 | 4.8 | 0.0 | 0.0 | -1.9 | -23.9*
O=C(C[C@H]1CC[C@H](NC(=O)C2CCC2)[C@@H](CO)O1)NCc1ccccc1Cl | -2.8 | 2.4 | -0.5 | -0.5 | 2.4 | 0.2
Cc1ccccc1CN1CCN(S(=O)(=O)c2ccc(Cl)s2)CC1 | -3.1 | -1.0 | 0.7 | 290.4* | 6.6 | -5.6
CC(C)c1ccc(/C=C/C(=O)N2CCCCCC2)cc1 | -32.8 | x | -0.1 | 0.1 | x | -25.9*
COc1cccc(NC(=S)NC(=O)c2cncc(Br)c2)c1 | -30.9 | 7.0 | 0.6 | 2.3 | 1.5 | -24.3*
C[C@@H]1CN([C@@H](C)CO)C(=O)c2cc(C#CCC3CCCC3)cnc2O[C@H]1CN(C)S(=O)(=O)c1cccs1 | -6.0 | -1.7 | 0.0 | 6.9 | -2.9 | 5.6
COc1ccc(-c2nn(-c3ccccc3)cc2/C=C/C(=O)N2CCOCC2)cc1OC | -5.8 | x | 1.4 | x | x | -24.1*
O=C(NCc1cccs1)c1ccc(CS(=O)Cc2ccc(Cl)cc2)o1 (stereo unspecified) | -9.1 | -0.4 | 0.0 | 0.0 | -0.5 | -8.9
COc1cccc(CNc2ccc3c(c2)ncn3C(C)C)c1OC | -6.3 | -5.5 | 0.2 | 1.3 | x | -21.0*
Fc1ccccc1CSc1ccc(-c2ccco2)nn1 | -9.8 | x | 0.2 | 3.8 | x | 2.5
C[C@H](CO)N1C[C@H](C)[C@@H](CN(C)Cc2ccc(Oc3ccccc3)cc2)Oc2ccc(NC(=O)CCCN(C)C)cc2CC1=O | 57.4* | 15.2 | 0.0 | x | 0.4 | -55.8
Nc1ccccc1C(=O)NNc1c2ccccc2nc2ccccc12 | -1.8 | 12.1 | -0.1 | 0.2 | -11.6 | -19.6*
O=C(c1ccccc1F)N1CC(=O)N2[C@H](C1)[C@@H](c1ccc(C#Cc3ccccc3)cc1)[C@@H]2CO | -4.3 | x | 0.0 | 0.5 | x | -6.7
CCn1c(CCc2ccccc2)nc2ccccc21 | 2.0 | -4.3 | 0.2 | -0.1 | 1.6 | -23.3*
COCC#Cc1cnc2c(c1)C(=O)N([C@@H](C)CO)C[C@H](C)[C@@H](CN(C)C(=O)C1CCC1)O2 | 4.7 | -5.4 | -0.3 | -0.3 | 20.2* | 2.1
CN(C)CC(=O)Nc1ccc2c(c1)[C@@H]1C[C@@H](CC(=O)NCc3ccc(-c4ccccc4)cc3)O[C@H](CO)[C@@H]1O2 | 30.3 | 4.3 | 0.9 | -0.3 | 3.1 | -0.8
CN(C)C(=O)c1cccc(-c2ccc3c(c2)[C@@H]2[C@@H](CCN2C(=O)Cc2ccccn2)[C@H](CO)N3C)c1 | x | 4.3 | 0.2 | 0.0 | 1.0 | -3.4
CCC(=O)N1N=C(c2ccccc2)CC1c1ccccc1 (stereo unspecified) | -5.3 | -0.1 | 0.0 | 1.7 | -1.4 | -10.0
CCN(CC)CCCN(C(=O)c1cccs1)c1nc(-c2ccc(OC)cc2)cs1 | x | 19.2 | x | x | -4.0 | x
Cc1sc2ncnc(N3CCC(C(=O)NNC(=O)COc4cccc(C(F)(F)F)c4)CC3)c2c1C | -30.3 | x | 0.0 | -0.3 | x | -18.8*
C[C@H](CO)N1C[C@H](C)[C@H](CN(C)C(=O)Nc2cccc3ccccc23)OCCCC[C@H](C)Oc2ccc(NS(C)(=O)=O)cc2C1=O | 7.3 | 3.7 | 0.0 | -0.2 | 6.5 | -1.0
Cc1nc([N+](=O)[O-])cn1CC(O)c1ccc(-c2ccccc2)cc1 (stereo unspecified) | -11.0 | -21.3 | -0.1 | -0.1 | 4.8 | -45.0*
CC(Nc1ncnc2ccccc12)c1ccccc1 (stereo unspecified) | -6.6 | 2.5 | 0.0 | 0.0 | 2.3 | -29.7*
SMILES | RAD52 anneal inh | RAD54 branch | Xi reactivation | E-sel inducer | PglD inh | Ecoli rRNA inh
Cc1noc(C)c1S(=O)(=O)Nc1ccc2c(c1)C(=O)N([C@H](C)CO)C[C@H](C)[C@H](CN(C)C)O2 | 1.7 | -12.0 | 0.3 | -4.0 | 1.0 | 4.5
COc1ccc(NC(=O)N2CCCCN3[C@@H](CO)[C@@H](c4ccc(C#Cc5ccccn5)cc4)[C@@H]3C2)cc1 | 61.5* | 8.3 | 0.0 | -0.6 | -1.6 | 4.0
COc1cccc(NC(=O)C(=O)N/N=C/c2cc(C)n(-c3ccc(Cl)c(Cl)c3)c2C)c1 | -18.6 | -5.2 | x | x | -3.6 | -17.9*
C[C@@H]1CN([C@@H](C)CO)C(=O)Cc2cc(NC(=O)CCCN(C)C)ccc2O[C@H]1CN(C)Cc1ccc(Oc2ccccc2)cc1 | 91.0* | 29.2 | -0.3 | x | -1.5 | 1.6
OCC1CCCN(C(=S)Nc2ccc(Nc3ccccc3)cc2)C1 (stereo unspecified) | -3.9 | -9.7 | 0.0 | x | 5.5 | -27.0*
COc1cc(/C=C(\CC(=O)O)c2nc3ccccc3s2)ccc1OCC(=O)Nc1ccccc1F | -27.4 | -0.6 | 0.0 | -0.3 | -1.4 | -24.7*
Cc1ccc(S(=O)(=O)CCCS(=O)(=O)c2ccc(C)cc2)cc1 | x | 15.2 | x | x | -2.5 | x
Clc1ccc(-n2nnnc2SCc2cn3ccccc3n2)cc1 | x | -4.5 | x | x | 2.1 | x
O=S(=O)(c1ccccc1F)N1CCCCN2[C@H](CO)[C@H](c3ccc(-c4cccnc4)cc3)[C@H]2C1 | -13.5 | -1.0 | -0.1 | 0.0 | -9.9 | -2.9
COc1ccc(C(=O)COC(=O)c2ccc(OC)c(OC)c2)cc1OC | -14.0 | 8.8 | x | x | -2.0 | -0.5
C[C@@H]1CN([C@H](C)CO)C(=O)c2cc(-c3cccc(F)c3)cnc2O[C@H]1CN(C)CC1CCOCC1 | 4.3 | 9.1 | -0.2 | -0.4 | -4.5 | 0.1
Cc1noc(C)c1NC(=O)N(C)C[C@H]1OCCCC[C@H](C)Oc2ccc(NC(=O)NC(C)C)cc2C(=O)N([C@H](C)CO)C[C@@H]1C | 7.3 | 3.5 | 0.0 | -0.1 | -1.7 | 2.7
COc1cccc(/C=N/NC(=O)CCc2ccccc2)c1 | -5.1 | 9.1 | x | x | -3.1 | -21.4*
O=C(NCCc1ccc(Cl)cc1)c1ccc2[nH]c(=O)c(=O)[nH]c2c1 | -26.8 | -8.8 | 0.0 | x | 5.8 | -24.6*
N#Cc1cccc(-c2ccc([C@@H]3[C@H]4CN(C(=O)Nc5ccccc5)CCCCN4[C@H]3CO)cc2)c1 | -14.2 | 6.0 | -0.1 | -0.6 | 2.4 | 3.7
COc1cccc(NC(=O)Nc2ccc3c(c2)C(=O)N(C)[C@@H]2CC[C@H](CC(=O)NCCc4ccccc4)O[C@H]2CO3)c1 | 13.2 | -4.2 | 0.2 | 0.2 | -0.9 | -4.2
CCCNC(=O)N1[C@H](CO)[C@H](c2ccc(C3=CCCC3)cc2)[C@@H]1CN(C)C(C)=O | x | 4.1 | -0.1 | -0.1 | 0.2 | 0.6
O=[N+]([O-])c1ccc(N=Nc2ncc[nH]2)cc1 | 5.5 | 2.8 | 6.6 | 30.1* | -2.0 | 8.9
